Experimental findings from BindingDB's records for doi:10.1016/j.ejmech.2021.113996 (The University of Michigan Medical School, 2022) are described below.

Experiment [1] has as its target T1, Phosphatidylinositol 4,5-bisphosphate 3-kinase catalytic subunit delta isoform (Homo sapiens, UniProt O00329).
T1 sequence (O00329 whole entry): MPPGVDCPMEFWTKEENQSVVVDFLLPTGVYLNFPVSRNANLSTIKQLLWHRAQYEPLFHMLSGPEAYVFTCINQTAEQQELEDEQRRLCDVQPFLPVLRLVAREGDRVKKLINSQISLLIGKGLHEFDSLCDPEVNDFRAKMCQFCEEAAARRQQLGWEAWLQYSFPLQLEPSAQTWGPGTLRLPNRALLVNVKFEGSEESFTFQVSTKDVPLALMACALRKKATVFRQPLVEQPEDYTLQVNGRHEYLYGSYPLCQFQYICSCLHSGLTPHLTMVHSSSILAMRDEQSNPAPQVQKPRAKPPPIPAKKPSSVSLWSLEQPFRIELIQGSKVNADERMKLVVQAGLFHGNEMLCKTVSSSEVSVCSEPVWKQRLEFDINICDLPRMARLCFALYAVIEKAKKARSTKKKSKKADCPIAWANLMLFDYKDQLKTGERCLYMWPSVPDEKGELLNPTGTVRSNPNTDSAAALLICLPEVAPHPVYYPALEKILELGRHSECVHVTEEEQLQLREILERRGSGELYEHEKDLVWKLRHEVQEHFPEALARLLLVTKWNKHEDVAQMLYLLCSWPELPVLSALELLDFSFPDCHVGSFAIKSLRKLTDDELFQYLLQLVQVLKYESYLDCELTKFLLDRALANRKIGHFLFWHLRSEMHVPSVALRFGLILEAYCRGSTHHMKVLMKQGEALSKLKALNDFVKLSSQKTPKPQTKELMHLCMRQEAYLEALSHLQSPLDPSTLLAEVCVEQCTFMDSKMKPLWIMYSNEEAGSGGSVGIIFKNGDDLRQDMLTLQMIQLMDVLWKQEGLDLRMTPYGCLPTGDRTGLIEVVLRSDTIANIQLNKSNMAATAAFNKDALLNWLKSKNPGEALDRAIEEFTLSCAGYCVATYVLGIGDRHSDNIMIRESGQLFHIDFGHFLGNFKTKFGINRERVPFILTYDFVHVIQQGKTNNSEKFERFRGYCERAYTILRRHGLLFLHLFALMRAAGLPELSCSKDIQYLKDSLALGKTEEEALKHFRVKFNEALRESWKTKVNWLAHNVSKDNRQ
The experiment in a line: Inhibition of human PI3Kdelta by TR-FRET based Adapta assay. Background: TR-FRET usually uses a lanthanide donor and a delayed reading to cut background.

In experiment [2] the target is Phosphatidylinositol 4,5-bisphosphate 3-kinase catalytic subunit alpha isoform (Homo sapiens, UniProt P42336). The experiment can be described thus: Inhibition of human PI3Kalpha by TR-FRET based Adapta assay.
The target of experiment [3] is Phosphatidylinositol 4,5-bisphosphate 3-kinase catalytic subunit beta isoform (Homo sapiens, UniProt P42338). The experiment in a line: Inhibition of human PI3Kbeta by TR-FRET based Adapta assay. In short, it runs like this: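 Purified human PI3K isoforms α, β, γ and δ assayed by fluorescence-based Adapta TR-FRET lipid kinase assay (outsourced). Inhibitor range 0.1 nM–10 μM. IC₅₀ is the mean ± SEM of three experiments, each run in duplicate.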

Experiment [4] concerns the target Phosphatidylinositol 4,5-bisphosphate 3-kinase catalytic subunit gamma isoform (Homo sapiens, UniProt P48736). The experiment can be described thus: Inhibition of human PI3Kgamma by TR-FRET based Adapta assay.

Phosphatidylinositol 4,5-bisphosphate 3-kinase catalytic subunit alpha isoform, sequence (P42336 whole entry, canonical isoform): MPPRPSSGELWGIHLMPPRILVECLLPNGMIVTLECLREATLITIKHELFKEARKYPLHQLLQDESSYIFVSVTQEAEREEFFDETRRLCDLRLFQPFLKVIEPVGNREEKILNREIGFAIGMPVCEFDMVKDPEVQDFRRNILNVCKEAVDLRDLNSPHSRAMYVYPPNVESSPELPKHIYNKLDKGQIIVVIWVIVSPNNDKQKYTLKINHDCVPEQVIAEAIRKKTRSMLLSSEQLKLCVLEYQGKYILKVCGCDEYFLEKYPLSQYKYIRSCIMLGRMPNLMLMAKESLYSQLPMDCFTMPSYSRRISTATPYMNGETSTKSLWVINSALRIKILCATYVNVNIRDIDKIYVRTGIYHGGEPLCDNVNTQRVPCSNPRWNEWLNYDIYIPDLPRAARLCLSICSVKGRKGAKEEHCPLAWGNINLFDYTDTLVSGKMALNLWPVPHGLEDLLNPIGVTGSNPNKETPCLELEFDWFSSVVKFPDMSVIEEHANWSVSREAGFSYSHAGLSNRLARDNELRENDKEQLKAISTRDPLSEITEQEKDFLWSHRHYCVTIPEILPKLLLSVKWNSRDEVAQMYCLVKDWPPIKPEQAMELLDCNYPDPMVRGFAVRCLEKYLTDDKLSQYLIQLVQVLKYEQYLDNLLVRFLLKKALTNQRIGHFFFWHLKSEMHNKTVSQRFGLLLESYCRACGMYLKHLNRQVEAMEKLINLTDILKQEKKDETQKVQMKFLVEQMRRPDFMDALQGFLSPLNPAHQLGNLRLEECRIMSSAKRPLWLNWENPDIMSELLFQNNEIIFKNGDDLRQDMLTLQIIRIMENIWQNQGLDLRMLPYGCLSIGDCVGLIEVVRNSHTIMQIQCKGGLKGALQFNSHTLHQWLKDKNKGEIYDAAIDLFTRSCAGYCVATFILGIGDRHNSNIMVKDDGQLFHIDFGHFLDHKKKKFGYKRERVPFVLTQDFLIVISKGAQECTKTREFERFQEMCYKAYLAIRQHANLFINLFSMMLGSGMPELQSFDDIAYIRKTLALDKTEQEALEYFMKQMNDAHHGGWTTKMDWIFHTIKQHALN
Phosphatidylinositol 4,5-bisphosphate 3-kinase catalytic subunit beta isoform, sequence (P42338 whole entry, canonical isoform): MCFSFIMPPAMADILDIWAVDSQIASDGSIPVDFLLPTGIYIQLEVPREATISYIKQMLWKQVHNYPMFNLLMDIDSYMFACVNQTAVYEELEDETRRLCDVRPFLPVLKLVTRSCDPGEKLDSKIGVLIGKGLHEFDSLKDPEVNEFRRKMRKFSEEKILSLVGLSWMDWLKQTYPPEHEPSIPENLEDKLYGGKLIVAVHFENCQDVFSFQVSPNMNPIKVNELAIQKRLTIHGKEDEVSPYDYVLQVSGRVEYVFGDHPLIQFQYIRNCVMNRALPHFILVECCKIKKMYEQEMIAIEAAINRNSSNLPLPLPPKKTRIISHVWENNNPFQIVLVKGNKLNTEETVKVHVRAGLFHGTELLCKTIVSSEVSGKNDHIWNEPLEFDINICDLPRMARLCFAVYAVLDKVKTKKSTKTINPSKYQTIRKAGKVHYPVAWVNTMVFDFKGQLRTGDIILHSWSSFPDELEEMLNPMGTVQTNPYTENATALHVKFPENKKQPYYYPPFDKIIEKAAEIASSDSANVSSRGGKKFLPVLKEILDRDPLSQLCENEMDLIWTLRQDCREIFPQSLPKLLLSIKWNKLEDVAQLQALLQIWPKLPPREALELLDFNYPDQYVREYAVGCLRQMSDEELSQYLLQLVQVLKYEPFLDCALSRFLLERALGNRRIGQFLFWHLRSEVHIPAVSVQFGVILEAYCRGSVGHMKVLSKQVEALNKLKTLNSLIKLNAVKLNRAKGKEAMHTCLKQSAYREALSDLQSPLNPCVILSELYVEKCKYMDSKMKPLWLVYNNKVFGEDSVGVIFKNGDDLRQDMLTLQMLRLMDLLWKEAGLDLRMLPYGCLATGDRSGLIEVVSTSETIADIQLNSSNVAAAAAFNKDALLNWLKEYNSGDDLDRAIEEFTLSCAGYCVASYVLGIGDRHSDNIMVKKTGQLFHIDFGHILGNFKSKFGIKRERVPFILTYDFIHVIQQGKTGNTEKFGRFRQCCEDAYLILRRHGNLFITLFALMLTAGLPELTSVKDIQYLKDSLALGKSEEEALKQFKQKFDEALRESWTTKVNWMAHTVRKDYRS
Phosphatidylinositol 4,5-bisphosphate 3-kinase catalytic subunit gamma isoform, sequence (P48736 whole entry, canonical isoform): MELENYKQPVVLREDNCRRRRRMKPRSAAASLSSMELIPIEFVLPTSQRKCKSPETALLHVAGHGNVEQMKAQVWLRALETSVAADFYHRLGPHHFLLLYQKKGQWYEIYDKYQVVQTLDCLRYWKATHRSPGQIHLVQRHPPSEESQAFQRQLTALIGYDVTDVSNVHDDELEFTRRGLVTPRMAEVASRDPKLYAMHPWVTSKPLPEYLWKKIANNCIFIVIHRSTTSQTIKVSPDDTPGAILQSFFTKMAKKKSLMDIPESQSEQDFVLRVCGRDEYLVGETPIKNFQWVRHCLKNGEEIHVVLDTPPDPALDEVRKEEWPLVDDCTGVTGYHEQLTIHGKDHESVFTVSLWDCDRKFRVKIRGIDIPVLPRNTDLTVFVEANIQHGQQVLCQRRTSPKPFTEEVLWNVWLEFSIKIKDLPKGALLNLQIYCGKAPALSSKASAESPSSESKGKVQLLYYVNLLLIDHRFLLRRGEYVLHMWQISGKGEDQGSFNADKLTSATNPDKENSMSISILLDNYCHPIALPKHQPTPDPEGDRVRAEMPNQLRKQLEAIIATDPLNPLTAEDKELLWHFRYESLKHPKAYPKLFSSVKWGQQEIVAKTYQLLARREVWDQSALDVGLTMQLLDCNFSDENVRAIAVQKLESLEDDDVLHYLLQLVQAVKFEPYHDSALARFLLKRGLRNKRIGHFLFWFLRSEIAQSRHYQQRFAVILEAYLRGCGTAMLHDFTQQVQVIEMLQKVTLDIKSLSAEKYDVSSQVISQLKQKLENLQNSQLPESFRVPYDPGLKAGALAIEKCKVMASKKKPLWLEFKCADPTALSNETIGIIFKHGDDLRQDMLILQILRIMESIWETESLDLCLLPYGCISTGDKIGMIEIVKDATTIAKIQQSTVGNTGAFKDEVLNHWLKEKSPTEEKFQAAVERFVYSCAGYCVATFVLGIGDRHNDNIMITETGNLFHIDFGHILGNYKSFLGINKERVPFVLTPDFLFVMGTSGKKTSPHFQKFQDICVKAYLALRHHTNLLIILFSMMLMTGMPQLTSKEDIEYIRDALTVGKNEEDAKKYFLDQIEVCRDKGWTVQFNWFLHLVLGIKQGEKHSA

As for `CC(=O)N1CCN(c2nc(N3CCOCC3)nc(-n3c(C(F)F)nc4ccccc43)n2)CC1`, the IC50 (usually the concentration at which inhibition is half-maximal) stood at 2.9 nM in experiment [1] and 8.2 nM in experiment [2].
Turning to `FC(F)c1nc2ccccc2n1-c1nc(N2CCNCC2)nc(N2CCOCC2)n1`, the half-inhibitory concentration (IC50) in experiment [1] stood at 142 nM; in experiment [2], 180 nM.
`CNCCN(CCO)c1nc(N2CCOCC2)nc(-n2c(C(F)F)nc3ccccc32)n1`: the IC50 in experiment [1] is 47 nM; in experiment [3], 627 nM; in experiment [2], 148 nM; in experiment [4], 869 nM.
